Data on three compounds can be found in ChEMBL document CHEMBL3856209, “Novel pyrazolopyridine derivatives as potential angiogenesis inhibitors: Synthesis, biological evaluation and transcriptome-based mechanistic analysis” (Eur J Med Chem, 2016).

The test system of test [1] is HUVEC. As to the kind of experiment: Effect on MIR181A2HG gene expression in serum-starved HUVEC after 6 hrs by microarray analysis relative to control. The test is classed as functional, Homo sapiens. The procedure, abridged:
(§1)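 Serum-starved confluent HUVEC (pooled from 3–5 donors, passage ≤4) were treated with 2 μM compound or vehicle in 2.5% FBS for 6 h or 24 h, and total RNA was isolated. Hybridization was on Illumina Human-HT12. Data were processed with bgAdjust, vst and rsn normalization. Changes versus DMSO were called by moderated paired t-test at p < 0.05 and |log2 fold change| > 0.5.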

The subject of test [2] is HUVEC. Description: Effect on SND1-IT1 gene expression in serum-starved HUVEC after 6 hrs by microarray analysis relative to control. It is filed as functional, Homo sapiens.
For test [3], the system named is HUVEC. As to the kind of experiment: Effect on MIR181A2HG gene expression in serum-starved HUVEC after 24 hrs by microarray analysis relative to control. It is filed as functional, Homo sapiens. The procedure, abridged:
as §1

Test [4] has as its system HUVEC. As to the kind of experiment: Effect on GANAB gene expression in serum-starved HUVEC after 6 hrs by microarray analysis relative to control. It is filed as functional, Homo sapiens. The procedure, abridged: (§2)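 Confluent, serum-starved HUVEC (pooled from 3–5 donors, passage ≤4) treated with 2 μM compound or vehicle with 2.5% FBS for 6 h or 24 h. Total RNA hybridized to Illumina Human-HT12 arrays. Data were background-corrected, vst-transformed and rsn-normalized. Hits called by moderated paired t-test versus DMSO-treated cells, p < 0.05 and log2 fold change >|0.5|.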

Test [5] has as its system HUVEC. Description: Effect on RNA18S5 gene expression in serum-starved HUVEC after 24 hrs by microarray analysis relative to control. The test is classed as functional, Homo sapiens.
Test [6] relates to HUVEC. As to the kind of experiment: Effect on CKS2 gene expression in serum-starved HUVEC after 6 hrs by microarray analysis relative to control. It is filed as functional, Homo sapiens. The procedure, abridged:
as §2

Test [7] has as its system HUVEC. Description: Effect on SIVA1 gene expression in serum-starved HUVEC after 24 hrs by microarray analysis relative to control. The test is classed as functional, Homo sapiens.
For test [8], the system named is HUVEC. Description: Effect on MAP1B gene expression in serum-starved HUVEC after 6 hrs by microarray analysis relative to control. It is filed as functional, Homo sapiens. The procedure, abridged:
as §1

The subject of test [9] is HUVEC. Description: Effect on ZAK gene expression in serum-starved HUVEC after 6 hrs by microarray analysis relative to control. It is filed as functional, Homo sapiens.
Test [10] has as its system HUVEC. As to the kind of experiment: Effect on SERPINB2 gene expression in serum-starved HUVEC after 24 hrs by microarray analysis relative to control. It is filed as functional, Homo sapiens.
In test [11] the test system is HUVEC. As to the kind of experiment: Effect on OIP5 gene expression in serum-starved HUVEC after 6 hrs by microarray analysis relative to control. It is filed as functional, Homo sapiens.
The test system of test [12] is HUVEC. Description: Effect on CDKN3 gene expression in serum-starved HUVEC after 6 hrs by microarray analysis relative to control. It is filed as functional, Homo sapiens. The procedure, abridged:
(§3)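 Serum-starved confluent HUVEC treated with 2 μM compound or DMSO in 2.5% FBS for 6 h or 24 h; RNA hybridized to Illumina Human-HT12 arrays. Data background-corrected, vst-transformed and rsn-normalized. Differential probes called by moderated paired t-test (limma) at p < 0.05 and log2 fold change >|0.5| vs DMSO.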

The subject of test [13] is HUVEC. As to the kind of experiment: Effect on CDCA5 gene expression in serum-starved HUVEC after 6 hrs by microarray analysis relative to control. It is filed as functional, Homo sapiens. The procedure, abridged:
as §3

The subject of test [14] is HUVEC. Description: Effect on TRIP13 gene expression in serum-starved HUVEC after 6 hrs by microarray analysis relative to control. The test is classed as functional, Homo sapiens.
Test [15] has as its system HUVEC. As to the kind of experiment: Effect on CCL8 gene expression in serum-starved HUVEC after 24 hrs by microarray analysis relative to control. The test is classed as functional, Homo sapiens. The method in brief:
(§4)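 Confluent serum-starved HUVEC (primary, pooled from 3–5 donors, passage ≤4) treated with 2 μM compound or DMSO vehicle in 2.5% FBS for 6 h or 24 h. Total RNA hybridized to Illumina Human-HT12 arrays, background-corrected, vst-transformed and rsn-normalized. Differential expression versus DMSO by moderated paired t-test (p < 0.05, |log2 fold change| > 0.5).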

The test system of test [16] is HUVEC. Description: Effect on ASAP1 gene expression in serum-starved HUVEC after 6 hrs by microarray analysis relative to control. It is filed as functional, Homo sapiens. The method in brief: as §4
Test [17] deals with HUVEC. As to the kind of experiment: Effect on MGARP gene expression in serum-starved HUVEC after 6 hrs by microarray analysis relative to control. It is filed as functional, Homo sapiens. The procedure, abridged: as §1
Test [18] relates to HUVEC. Description: Effect on LPIN1 gene expression in serum-starved HUVEC after 6 hrs by microarray analysis relative to control. It is filed as functional, Homo sapiens.
For test [19], the system named is HUVEC. Description: Effect on SCD gene expression in serum-starved HUVEC after 6 hrs by microarray analysis relative to control. It is filed as functional, Homo sapiens.
For test [20], the system named is HUVEC. Description: Effect on HLA-DPA1 gene expression in serum-starved HUVEC after 6 hrs by microarray analysis relative to control. It is filed as functional, Homo sapiens. The procedure, abridged:
as §2

The subject of test [21] is HUVEC. Description: Effect on CTSH gene expression in serum-starved HUVEC after 6 hrs by microarray analysis relative to control. The test is classed as functional, Homo sapiens. The method in brief: as §2
Test [22] concerns HUVEC. As to the kind of experiment: Effect on RNU1-28P gene expression in serum-starved HUVEC after 6 hrs by microarray analysis relative to control. It is filed as functional, Homo sapiens.
Test [23] has as its system HUVEC. As to the kind of experiment: Effect on MYO10 gene expression in serum-starved HUVEC after 24 hrs by microarray analysis relative to control. It is filed as functional, Homo sapiens. The procedure, abridged: as §1
In test [24] the test system is HUVEC. Description: Effect on NR2F1 gene expression in serum-starved HUVEC after 6 hrs by microarray analysis relative to control. It is filed as functional, Homo sapiens. The procedure, abridged:
as §1

The subject of test [25] is HUVEC. As to the kind of experiment: Effect on SMC4 gene expression in serum-starved HUVEC after 6 hrs by microarray analysis relative to control. The test is classed as functional, Homo sapiens.
Test [26] can be described thus: Upregulation of MSMO1 gene expression in serum-starved HUVEC at 2 uM after 24 hrs by qRT-PCR analysis. It is filed as functional, cell-based. The following applies: Homo sapiens.
Test [27] deals with HUVEC. As to the kind of experiment: Effect on MVD gene expression in serum-starved HUVEC after 6 hrs by microarray analysis relative to control. It is filed as functional, Homo sapiens. The procedure, abridged: as §1
The subject of test [28] is HUVEC. Description: Effect on ABCA1 gene expression in serum-starved HUVEC after 6 hrs by microarray analysis relative to control. The test is classed as functional, Homo sapiens. The procedure, abridged:
as §4

The subject of test [29] is HUVEC. Description: Effect on DKK1 gene expression in serum-starved HUVEC after 6 hrs by microarray analysis relative to control. The test is classed as functional, Homo sapiens. The method in brief:
as §4

For test [30], the system named is HUVEC. As to the kind of experiment: Effect on EMCN gene expression in serum-starved HUVEC after 6 hrs by microarray analysis relative to control. The test is classed as functional, Homo sapiens. The procedure, abridged:
as §4

Test [31] concerns HUVEC. As to the kind of experiment: Effect on TUBB2B gene expression in serum-starved HUVEC after 24 hrs by microarray analysis relative to control. The test is classed as functional, Homo sapiens.
Test [32] deals with HUVEC. Description: Effect on VCAM1 gene expression in serum-starved HUVEC after 24 hrs by microarray analysis relative to control. The test is classed as functional, Homo sapiens.
Test [33] has as its system HUVEC. As to the kind of experiment: Effect on FDPS gene expression in serum-starved HUVEC after 6 hrs by microarray analysis relative to control. It is filed as functional, Homo sapiens. The method in brief:
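Serum-starved confluent HUVEC (primary, pooled from 3–5 donors, passage ≤4) treated with 2 μM test compound or DMSO vehicle (working dilutions ≤0.1% v/v) in presence of 2.5% FBS for 6 h or 24 h; total RNA hybridized to Illumina Human-HT12 arrays; background correction, vst, rsn normalization; moderated paired t-test versus DMSO, thresholds p < 0.05 and log2 fold change >|0.5|.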

Test [34] concerns HUVEC. As to the kind of experiment: Effect on CYP4X1 gene expression in serum-starved HUVEC after 6 hrs by microarray analysis relative to control. The test is classed as functional, Homo sapiens. The procedure, abridged: as §2
For test [35], the system named is HUVEC. Description: Effect on MSMO1 gene expression in serum-starved HUVEC after 6 hrs by microarray analysis relative to control. The test is classed as functional, Homo sapiens. The method in brief: as §1
The subject of test [36] is HUVEC. Description: Effect on GPR116 gene expression in serum-starved HUVEC after 6 hrs by microarray analysis relative to control. The test is classed as functional, Homo sapiens. The procedure, abridged:
as §2

Molecules are shown by their SMILES. Calls of active or inactive are those of the source.

Regarding `COc1ccc(Cn2nc(-c3ccccc3)c3cc(Nc4ccc(N5CCN(C)CC5)cc4)nc(N4CCNCC4)c32)cc1`, the log2FC in the test with HUVEC [1] is -0.0835; in the test with HUVEC [2], -0.0103; with HUVEC [3], 0.5287; with HUVEC [4], -0.1113; with HUVEC [5], 0.5309.

Consider `COc1ccc(Cn2nc(-c3ccccc3)c3cc(Cl)nc(N4CCNCC4)c32)cc1`, for which the log2FC in the test on HUVEC [6] is reported as 0.2477; with HUVEC [7], -0.5225; with HUVEC [9], 0.5589. Besides, in the test on HUVEC [8], the “fold change (FC)” value is 0.5859.

Take `COc1ccc(Cn2nc(-c3ccccc3)c3cc(Nc4ccc(N5CCN(C)CC5)cc4)nc(N4CCN(C)CC4)c32)cc1`: the log2FC in the test with HUVEC [10] is reported as -0.6601; in the test with HUVEC [12], -0.0153; in the test with HUVEC [14] it was -0.1432; with HUVEC [17], -0.2938; in the test on HUVEC [19], 0.7444; in the test on HUVEC [22], -0.7994. The log2FC in the test with HUVEC [23] is given as 0.507; in the test on HUVEC [24], -0.2125; in the test on HUVEC [31] it was 0.8576; in the test on HUVEC [32], -0.7052. Besides, the “fold change (FC)” value was -0.4214 in the test with HUVEC [11]; 0.0694 in the test with HUVEC [13]; -0.7427 in the test with HUVEC [15]; 0.6103 with HUVEC [16]; 0.2925 with HUVEC [18]; 0.6583 with HUVEC [20]. Moreover, the “fold change (FC)” value with HUVEC [21] turned out to be 0.4595; in the test with HUVEC [25], 0.0208; with HUVEC [27], 0.3962; with HUVEC [28], 0.0783; in the test on HUVEC [29], 0.1994; in the test with HUVEC [30], 0.2035. Also, the “fold change (FC)” value in the test with HUVEC [33] was -0.059; with HUVEC [34], 0.4504; with HUVEC [35], 0.7741; in the test on HUVEC [36], 0.1625. Besides, the outcome in [26] was Active.
